This passage reports GFP response vs DMSO, GFP response relative to DMSO and GFP response, % of DMSO results from PubChem BioAssay.

Calls of active or inactive are those of the source.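 How the source made its calls, unless noted: active means GFP response above 150% of the DMSO level; inconclusive means fewer than 70 events counted for a yeast strain; inactive means the rest.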

Test [1] can be described thus: RPL19A-GFP modulators, yeast TOR pathway, confirmation, cell-based, S. cerevisiae, flow cytometry, cherry picks, mother/daughter gates (AID 2270;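 active means GFP response below 50% of the DMSO control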). To be noted: S. cerevisiae RPL19A-GFP strain, 3 h, at 10 µM, stronger effect = lower value, 100 = same GFP as DMSO wells.
A short description of test [2]: LAP4-GFP expression modulators in yeast, confirmation, cell-based, cherry picks, flow cytometry, mother/daughter gates (AID 2271;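 active means GFP response above 150% of the DMSO control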;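 further: ratio of sample to DMSO plate mean so 100% equals DMSO level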). Particulars: S. cerevisiae LAP4-GFP strain, 3 h, at 10 µM, stronger effect = higher value, 100 means same as DMSO control. In outline:
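System: Alexa 633-stained baker's yeast GFP-fusion strain / Medium: synthetic complete (SC) yeast growth medium / Doses: compound at 10 µM, single point / Times: 3 h treatment at 30 °C with rotation / Detection: HT flow cytometry, GFP fluorescence channel / Benchmarks: DMSO-only negative wells, rapamycin 400 ng/mL positive wells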

A short description of test [3]: modulators of MEP2-GFP levels in yeast, confirmation, S. cerevisiae, flow cytometry GFP, cherry picks (AID 2272;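 active means GFP response above 150% of the DMSO control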;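 further: ratio of well signal to plate DMSO mean so 100% equals DMSO level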). Particulars: S. cerevisiae MEP2-GFP strain, 3 h, at 10 µM, stronger effect = higher value.
A short description of test [4]: AGP1-GFP expression modulators, hit retest, confirmation, cell-based, flow cytometry, S. cerevisiae, cherry picks (AID 2273).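 Further: median GFP channel fluorescence over the whole cell population gate.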 To be noted: S. cerevisiae AGP1-GFP strain, 3 h, at 10 µM.
Test [5] is described as follows: modulators of CIT2-GFP expression in yeast, confirmation, S. cerevisiae, GFP fusion, cherry picks, mother/daughter gates (AID 2274). Particulars: S. cerevisiae CIT2-GFP strain, flow cytometry, 3 h, at 10 µM, stronger effect = higher value.
[6] abbreviates: measured here: daughter cell gate.
[7] abbreviates: measured here: mother cell gate.
Setting [8] is: measured here: daughter cell gate response.
Setting [9] is: measured here: mother cell gate response.

As to `CCCc1[nH]nc2c1C(c1ccc(Br)s1)C(C#N)=C(N)O2` (configuration not stated), the GFP response vs DMSO is 96.2% (inactive) in test [1], 96.7% in test [1] (setting [6]), 95.4% in test [1] (setting [7]) and 122% (inactive) in test [3]. The GFP response relative to DMSO was 137% (inactive) in test [2], 136% in test [2] (setting [8]) and 137% in test [2] (setting [9]). The GFP response, % of DMSO in test [4] was 105% (inactive); in test [5], 101% (inactive); in test [5] (setting [6]), 101%; in test [5] (setting [7]) it was 102%.

`COCc1cc(=O)[nH]c(SCCS(=O)(=O)c2ccc(Cl)cc2Cl)n1`: the GFP response vs DMSO in test [1] was 110% (inactive); in test [1] (setting [6]), 115%; in test [1] (setting [7]), 107%; in test [3], 100% (inactive). The GFP response relative to DMSO was 102% (inactive) in test [2], 100% in test [2] (setting [8]) and 105% in test [2] (setting [9]). Moreover, the GFP response, % of DMSO was 103% (inactive) in test [4], 119% (inactive) in test [5], 119% in test [5] (setting [6]) and 116% in test [5] (setting [7]).

For `C=CCNC(=O)/C(C#N)=C/c1c(N(Cc2ccccc2)Cc2ccccc2)nc2ccccn2c1=O`, the GFP response vs DMSO was 98.8% (inactive) in test [1], 98.6% in test [1] (setting [6]), 98.8% in test [1] (setting [7]) and 103% (inactive) in test [3]. For the same molecule, the results for the GFP response relative to DMSO in test [2], in test [2] (setting [8]) and in test [2] (setting [9]) were 99.8% (inactive), 99.7% and 99.2%, respectively. For the same molecule, the GFP response, % of DMSO in test [4] is 101% (inactive); in test [5], 94.7% (inactive); in test [5] (setting [6]), 96.8%; in test [5] (setting [7]) it was 94.7%.

`CC(C(=O)NCCc1ccc(F)cc1)N1CCN(Cc2ccccc2)CC1` (configuration not stated): the GFP response vs DMSO in test [1] is 96.5% (inactive); in test [1] (setting [6]), 97%; in test [1] (setting [7]) it was 96.8%; in test [3] it was 102% (inactive). In addition, the GFP response relative to DMSO in test [2] is 98.7% (inactive); in test [2] (setting [8]) it was 100%; in test [2] (setting [9]), 101%. In addition, the GFP response, % of DMSO in test [4] is 98.5% (inactive); in test [5], 95.2% (inactive); in test [5] (setting [6]), 96.5%; in test [5] (setting [7]) it was 95.5%.

Regarding `CC(Oc1ccc(Cl)cc1)C(=O)NNC(=S)NC(=O)c1ccco1` (configuration not stated), the GFP response vs DMSO in test [1] is 99.6% (inactive); in test [1] (setting [6]) it was 97.1%; in test [1] (setting [7]), 97.2%; in test [3] it was 128% (inactive). Besides, the GFP response relative to DMSO was 227% (active) in test [2], 112% in test [2] (setting [8]) and 205% in test [2] (setting [9]). The GFP response, % of DMSO in test [4] was 115% (inactive); in test [5] it was 106% (inactive); in test [5] (setting [6]), 88.4%; in test [5] (setting [7]) it was 93.2%.

As for `Cc1ccc(S(=O)(=O)N(CC(=O)NCc2ccncc2)Cc2ccccc2F)cc1`, the GFP response vs DMSO is 97.6% (inactive) in test [1], 97.1% in test [1] (setting [6]), 98.5% in test [1] (setting [7]) and 105% (inactive) in test [3]. Further, the GFP response relative to DMSO in test [2] is 99.2% (inactive); in test [2] (setting [8]), 99.2%; in test [2] (setting [9]), 97.2%. The GFP response, % of DMSO in test [4] was 102% (inactive); in test [5] it was 103% (inactive); in test [5] (setting [6]), 101%; in test [5] (setting [7]), 102%.

`N/C(Cc1ccc(Cl)cc1)=N\OC(=O)c1cccc2ccccc12`: the GFP response vs DMSO in test [1] was 96.2% (inactive); in test [1] (setting [6]), 82.1%; in test [1] (setting [7]) it was 82.6%; in test [3], 126% (inactive). For the same molecule, the figures for the GFP response relative to DMSO in test [2], in test [2] (setting [8]) and in test [2] (setting [9]) were 199% (active), 127% and 188%, respectively. Besides, the GFP response, % of DMSO was 88.1% (inactive) in test [4], 139% (inactive) in test [5], 97.4% in test [5] (setting [6]) and 127% in test [5] (setting [7]).

Turning to `CCSC1=NCCN1S(=O)(=O)c1ccc(F)cc1`, the GFP response vs DMSO in test [1] is 98.8% (inactive); in test [1] (setting [6]) it was 97.6%; in test [1] (setting [7]), 99%; in test [3], 103% (inactive). In addition, the GFP response relative to DMSO in test [2] is 105% (inactive); in test [2] (setting [8]) it was 101%; in test [2] (setting [9]), 106%. Also, the GFP response, % of DMSO was 101% (inactive) in test [4], 93.4% (inactive) in test [5], 93.7% in test [5] (setting [6]) and 92.8% in test [5] (setting [7]).

In the case of `CS(=O)(=O)N1N=C(c2ccc(Br)cc2)CC1c1ccc2c(c1)OCO2` (configuration not stated), the GFP response vs DMSO in test [1] was 102% (inactive); in test [1] (setting [6]), 101%; in test [1] (setting [7]), 102%; in test [3] it was 114% (inactive). Moreover, the GFP response relative to DMSO in test [2] is 105% (inactive); in test [2] (setting [8]) it was 104%; in test [2] (setting [9]), 104%. Further, the GFP response, % of DMSO in test [4] is 99.3% (inactive); in test [5] it was 109% (inactive); in test [5] (setting [6]), 111%; in test [5] (setting [7]), 107%.

Consider `O=C(Nc1cc(Sc2ccccn2)cc([N+](=O)[O-])c1)c1ccc(Cl)cc1`, for which the GFP response vs DMSO in test [1] is 99% (inactive); in test [1] (setting [6]) it was 99.6%; in test [1] (setting [7]) it was 99.2%; in test [3], 100% (inactive). For the same molecule, the GFP response relative to DMSO in test [2] is 99.2% (inactive); in test [2] (setting [8]), 101%; in test [2] (setting [9]), 97.2%. Further, the GFP response, % of DMSO in test [4] is 97.4% (inactive); in test [5], 101% (inactive); in test [5] (setting [6]), 101%; in test [5] (setting [7]) it was 99.7%.

As to `Cc1ccc(S(=O)(=O)N(Cc2ccc(F)cc2)Cc2ccco2)cc1`, the GFP response vs DMSO is 97.6% (inactive) in test [1], 96.7% in test [1] (setting [6]), 97.7% in test [1] (setting [7]) and 103% (inactive) in test [3]. Besides, the figures for the GFP response relative to DMSO in test [2], in test [2] (setting [8]) and in test [2] (setting [9]) were 102% (inactive), 105% and 104%, respectively. Also, the GFP response, % of DMSO in test [4] was 97.9% (inactive); in test [5], 97.2% (inactive); in test [5] (setting [6]) it was 99.3%; in test [5] (setting [7]) it was 98.2%.

With `Oc1ccc(/C=N/Nc2nc(-c3cccnc3)nc3ccccc23)c(O)c1`, the GFP response vs DMSO in test [1] was 93.5% (inactive); in test [1] (setting [6]), 95.3%; in test [1] (setting [7]) it was 94.6%; in test [3] it was 101% (inactive). Further, the GFP response relative to DMSO in test [2] was 83.8% (inactive); in test [2] (setting [8]), 84.2%; in test [2] (setting [9]), 82.7%. For the same molecule, the GFP response, % of DMSO is 101% (inactive) in test [4], 106% (inactive) in test [5], 108% in test [5] (setting [6]) and 105% in test [5] (setting [7]).

With `O=C(NNC(=S)NC(=O)c1cn(-c2ccccc2)nc1-c1ccccc1)c1ccncc1`, the GFP response vs DMSO is 98% (inactive) in test [1], 101% in test [1] (setting [6]), 94.8% in test [1] (setting [7]) and 101% (inactive) in test [3]. Further, the figures for the GFP response relative to DMSO in test [2], in test [2] (setting [8]) and in test [2] (setting [9]) were 143% (inactive), 125% and 146%, respectively. Also, the GFP response, % of DMSO in test [4] is 99.5% (inactive); in test [5], 98.6% (inactive); in test [5] (setting [6]), 103%; in test [5] (setting [7]), 96%.

Turning to `O=[N+]([O-])c1ccc(N=Nc2c(Cl)cc(O)cc2Cl)cc1`, the GFP response vs DMSO was 91.9% (inactive) in test [1], 84.8% in test [1] (setting [6]), 85.2% in test [1] (setting [7]) and 112% (inactive) in test [3]. The results for the GFP response relative to DMSO in test [2], in test [2] (setting [8]) and in test [2] (setting [9]) were 252% (active), 150% and 230%, respectively. For the same molecule, the GFP response, % of DMSO in test [4] was 91.4% (inactive); in test [5] it was 96.4% (inactive); in test [5] (setting [6]) it was 96.4%; in test [5] (setting [7]), 82.8%.

Consider `O=C1ON=C(c2ccccc2)/C1=C\c1ccco1`, for which the GFP response vs DMSO in test [1] is 101% (inactive); in test [1] (setting [6]), 90.8%; in test [1] (setting [7]), 87%; in test [3], 124% (inactive). Further, the GFP response relative to DMSO in test [2] is 168% (active); in test [2] (setting [8]), 143%; in test [2] (setting [9]), 165%. For the same molecule, the GFP response, % of DMSO in test [4] is 93.2% (inactive); in test [5], 82.2% (inactive); in test [5] (setting [6]), 89.9%; in test [5] (setting [7]), 70.8%.

As for `COCC(=O)Nc1cc([N+](=O)[O-])ccc1C`, the GFP response vs DMSO was 99.5% (inactive) in test [1], 101% in test [1] (setting [6]), 99.8% in test [1] (setting [7]) and 102% (inactive) in test [3]. Further, the GFP response relative to DMSO in test [2] was 101% (inactive); in test [2] (setting [8]), 99.3%; in test [2] (setting [9]), 99.5%. The GFP response, % of DMSO in test [4] is 98.4% (inactive); in test [5], 99.3% (inactive); in test [5] (setting [6]) it was 100%; in test [5] (setting [7]) it was 98%.

As to `O=C(c1ccccc1[N+](=O)[O-])n1cnc2ccccc21`, the GFP response vs DMSO in test [1] was 100% (inactive); in test [1] (setting [6]), 101%; in test [1] (setting [7]), 100%; in test [3], 94.4% (inactive). For the same molecule, the figures for the GFP response relative to DMSO in test [2], in test [2] (setting [8]) and in test [2] (setting [9]) were 96.1% (inactive), 98.2% and 96.2%, respectively. Besides, the GFP response, % of DMSO in test [4] is 87.1% (inactive); in test [5], 117% (inactive); in test [5] (setting [6]), 110%; in test [5] (setting [7]) it was 119%.
